# Published values collected from several papers.
# Compare with care: the assays were run in different laboratories.
# Effect on: cell growth or viability
SMILES,cell line,technique,time,IC50 [µM]
O=C1Nc2ccccc2C1=Nc1cccc(Cl)c1,B16,MTT,48 h,> 100
COc1cc([C@@H]2c3cc4c(cc3[C@@H](O[C@@H]3O[C@@H]5CO[C@@H](C)O[C@H]5[C@H](O)[C@H]3O)[C@H]3COC(=O)[C@H]23)OCO4)cc(OC)c1O,Z-138,MTS,72 h,0.03
O=c1[nH]cc(F)c(=O)[nH]1,DLD-1,MTT,72 h,2.68
CONC(=O)c1cccc2c1cc(C)n2-c1nc2c(c(NCc3ccccc3)n1)CCCN2,ARP-1,,72 h,2.1
O=C(CSc1nc2ccccc2s1)N/N=C/c1ccc(OCC(=O)Nc2cccc([N+](=O)[O-])c2)cc1,Z-138,MTS,72 h,> 100
N#Cc1ccc(-c2cc(CNc3cccc4cccnc34)on2)cc1,Z-138,MTS,72 h,10.8
Cc1ccc(CN2C(=O)C(=Nc3cccc(C)c3)c3ccccc32)cc1,B16,MTT,48 h,0.44
CN1CCC(NC2CCc3[nH]c4c(C(N)=O)ccc(-c5ccccc5Cl)c4c3C2)CC1 (centres unmarked),BXPC-3,,96 h,0.0347
O=C1C(=Nc2ccccc2I)c2ccccc2N1Cc1ccc(Br)cc1,B16,MTT,48 h,15.2
O=c1cc(OCc2cc(-c3ccc(C(F)(F)F)cc3)no2)c2ccccc2o1,Z-138,MTS,72 h,> 100
Cc1cc2c(C(N)=O)cccc2n1-c1nc2c(c(NCc3ccccc3)n1)CCCN2,BXPC-3,,72 h,0.8
FC(F)(F)c1cc(OCc2cc(-c3ccccn3)no2)c2ccccc2n1,Z-138,MTS,72 h,> 100
O=C1C(=Nc2ccc(Cl)cc2Br)c2ccccc2N1Cc1ccc([N+](=O)[O-])cc1,B16,MTT,48 h,2.14
O=C(CSc1nc2ccccc2s1)N/N=C/c1ccc(OCC(=O)Nc2cccc(Cl)c2)cc1,Z-138,MTS,72 h,> 100
FC(F)(F)c1cc(OCc2cc(-c3ccc(Cl)cc3Cl)no2)c2ccccc2n1,Z-138,MTS,72 h,> 100
Cc1cc2c(C(=O)O)cccc2n1-c1nc2c(c(NCc3ccccc3)n1)CCCN2,BXPC-3,,72 h,0.7
CC(C)c1cccc(C(C)C)c1N=C1C(=O)Nc2ccccc21,B16,MTT,48 h,6.88
N#Cc1ccc(-c2cc(COc3cc(C(F)(F)F)nc4ccccc34)on2)cc1,Z-138,MTS,72 h,36.7
CCc1ccc(N=C2C(=O)Nc3ccccc32)cc1,B16,MTT,48 h,37.3
Cc1nc(Nc2ncc(C(=O)Nc3c(C)cccc3Cl)s2)cc(N2CC[C@H](O)C2)n1,Granta-519,ATP luminescence,72 h,> 10
